Bioassay records deposited in PubChem by The Scripps Research Institute Molecular Screening Center.
CHRM5 antagonist – blocks acetylcholine activation of human M5 receptor; P08912; CHO-hM5 cells, Fluo-8 calcium fluorescence, ACh EC80; inhibition, % at 3 µM; 360,000 tested, 0.59% active; AID 624040;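 active = inhibition above a per-plate cutoff, the mean of that plate's test compounds plus 3 SD, cut at about 27% in these data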;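 note: 0% = acetylcholine EC80 with DMSO and 100% = DMSO without agonist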
Target sequence (P08912 whole entry, looked up): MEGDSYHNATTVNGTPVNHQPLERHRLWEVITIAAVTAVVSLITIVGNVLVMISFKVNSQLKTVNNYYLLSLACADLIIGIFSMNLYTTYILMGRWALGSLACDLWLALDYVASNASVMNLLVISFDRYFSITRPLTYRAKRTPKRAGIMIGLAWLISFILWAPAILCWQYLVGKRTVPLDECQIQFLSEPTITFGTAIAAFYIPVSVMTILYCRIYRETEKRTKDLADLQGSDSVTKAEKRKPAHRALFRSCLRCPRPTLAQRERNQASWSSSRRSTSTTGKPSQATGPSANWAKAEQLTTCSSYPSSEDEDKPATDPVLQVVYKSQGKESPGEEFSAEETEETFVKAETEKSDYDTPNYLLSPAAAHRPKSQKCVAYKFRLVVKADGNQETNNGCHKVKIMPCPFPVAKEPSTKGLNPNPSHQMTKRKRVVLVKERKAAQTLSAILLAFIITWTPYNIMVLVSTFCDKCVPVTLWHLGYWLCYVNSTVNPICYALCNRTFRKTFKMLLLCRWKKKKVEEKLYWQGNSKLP
M5 ag – agonists of human muscarinic M5 receptor (CHRM5); P08912; CHO-K1 hM5 cells, Fluo-8 calcium fluorescence; 0% DMSO wells, 100% maximal acetylcholine response; activation, % at 3 µM; 360,000 tested, 0.19% active; AID 624037;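 active = activation above the run's mean over test compounds plus 3 SD, cut at about 23% in these data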;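 note: signal is peak over basal fluorescence ratio across the kinetic read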
M4 PAM – positive allosteric modulators of human muscarinic M4 receptor; P08173; CHO-K1 hM4/Gqi5, Fluo-8 calcium fluorescence, ACh EC20; 0% = ACh EC20, 100% = maximal ACh; activation, % at 3 µM; 360,000 tested, 0.4% active;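 active = activation above its plate's cutoff, the mean activation of sample wells plus 3 SD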
M5 PAM – potentiates acetylcholine response at human M5 receptor. CHO-K1 hM5, Fluo-8 calcium, ACh EC20 PAM; 0% = ACh EC20, 100% = ACh EC100. activation, % at 3 µM. 360,000 tested, 0.3% active. AID 624038;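 active = activation above the run cutoff, the mean activation of all test compounds plus 3 SD, cut at about 18% in these data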
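system = human M5 receptor in CHO-K1 cells | reagent = EC20 acetylcholine as agonist stimulus | compound dosing = single-point, 3 µM nominal | incubation = Fluo-8 loading 80 min at 37 °C plus 30 min room temperature | detection = Fluo-8 calcium dye fluorescence, kinetic read | benchmarks = low control EC20 acetylcholine (0%), high control EC100 acetylcholine (100%)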
CHRM4 agonist – CHRM4 agonism in calcium assay; P08173; CHO-K1 hM4/Gqi5, Fluo-8 calcium fluorescence; vehicle 0%, full acetylcholine response 100%; activation, % at 3 µM; 360,000 tested, 0.14% active;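 active = activation above the run mean over all test wells plus 3 SD, cut at about 32% in these data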;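 note: peak over basal fluorescence ratio per well then scaled between controls; 0% = DMSO wells and 100% = acetylcholine at EC100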
CHRM4 antagonist – antagonists of human muscarinic M4 receptor (CHRM4); P08173; CHO-hM4 cells, ACh EC80, Fluo-8 calcium fluorescence; 360,000 tested, 0.73% active; AID 624125; inhibition, % at 3 µM;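 active = inhibition above its plate's cutoff, the mean inhibition of sample wells plus 3 SD, cut at about 27% in these data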;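 note: 0% = acetylcholine EC80 with DMSO and 100% = DMSO without agonist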
Active calls of the source: *. Only some compounds are listed: those with a hit (about 1.9% of all), similar ones and a draw of the others.

SMILES | CHRM5 antagonist | M5 ag | M4 PAM | M5 PAM | CHRM4 agonist | CHRM4 antagonist
CCCCNC(=O)CC(C(=O)N1CCc2ccccc21)n1ccnc1 (stereo unspecified) | -10.2 | 6.4 | 33.8* | -1.8 | 0.4 | 28.1*
COc1ccc(Nc2nc(N3CCCC3)c3ccccc3n2)cc1 | 6.3 | -1.8 | 1.4 | -3.6 | 5.4 | 6.3
COc1ccc(-c2csc(NC(=O)c3c(OC)cccc3OC)n2)cc1 | 6.6 | 5.1 | 8.9 | 3.9 | 1.1 | -11.7
NC(c1ccccc1)c1cccs1 (stereo unspecified) | 6.8 | -2.3 | 3.9 | -4.1 | 0.7 | -4.8
COc1ccc(CN(C)C(=O)c2cc(-c3ccccc3)nc3ccc(C)cc23)c(OC)c1 | 18.2 | 2.7 | -9.1 | -15.9 | 13.7 | 30.6*
c1ccc(Nc2nc(N3CCOCC3)nc(N3CCOCC3)n2)cc1 | 16.9 | -2.5 | 31.3* | 5.3 | 0.7 | 3.2
CCCCCNC(=O)C(CCc1ccccc1)n1c(=O)c(-c2cc3ccccc3[nH]2)nc2ccccc21 (stereo unspecified) | -0.6 | 2.4 | 1.9 | -0.8 | 0.7 | -8.0
COc1cccc(-n2cnnc2SCC(=O)NC2CC2)c1 | -1.5 | 1.8 | 7.0 | 0.0 | 0.4 | 1.2
CN1CCN(S(=O)(=O)c2ccc(N3CCc4ccccc4C3)nc2)CC1 | -8.5 | -0.8 | 4.2 | 3.8 | 1.2 | 3.6
CCN1CCN(C(=O)c2ccc(Cl)c(S(=O)(=O)N(C)c3ccccc3)c2)CC1 | -1.9 | 0.3 | 20.0* | 5.2 | 2.8 | -1.4
O=C(COc1ccc(-c2ccccc2)cc1)NNC(=O)Nc1ccc(F)cc1F | 19.4 | 2.7 | -0.1 | 43.3* | 0.4 | 7.8
O=C(Nc1ccc2c(c1)OCCO2)C(c1ccnc2ccccc12)N1CCN(c2ccc(F)cc2)CC1 (stereo unspecified) | -4.0 | 20.5 | -1.7 | 19.3* | 2.0 | -1.9
CCCNC(=O)Cn1c(=O)/c(=C/c2ccc(-c3ccc([N+](=O)[O-])cc3)o2)s/c1=C\C(=O)C(C)(C)C | 53.3* | 122.7* | -6.7 | -8.8 | 34.7* | 22.0
CN1CCC(OC(=O)c2ccccc2)CC1 | 10.4 | -8.8 | -1.3 | -12.2 | 0.2 | -5.8
Clc1ccccc1-c1ccc2nccn2c1 | 11.8 | -4.0 | -7.2 | -10.9 | 0.1 | 3.1
CC(C)CN(Cc1c(O)ccc2c3c(c(=O)oc12)CCC3)CC(C)C | -9.7 | -1.9 | -30.3 | 6.0 | -0.6 | 28.1*
COc1cccc(-c2ccc(=O)n(CC(=O)Nc3ccc(C(=O)N4CCCC4)cc3)n2)c1 | -1.3 | -6.1 | 9.2 | 19.3* | -1.1 | -3.8
Cn1c(=O)n(-c2cccc(Cl)c2)c(=O)n1C | 3.4 | 1.1 | 21.1 | -0.1 | 1.4 | 39.9*
CCC[C@H]1CN(c2ccc(Br)cc2)C(=O)[C@@H]1CC(=O)NC | 2.4 | -0.9 | -0.3 | 0.6 | 0.1 | -3.5
O=C(NCc1ccccc1)NCC12CC3CC(CC(C3)C1)C2 | 14.8 | 8.7 | -10.4 | -15.1 | 16.8 | -4.1
O=C(CCN1CCCCCC1)c1ccccc1 | -9.3 | -0.3 | -1.2 | 7.2 | 0.2 | 0.0
Cc1ccc(C)c(NC(=S)N(C)CCc2ccccn2)c1 | -5.0 | -3.2 | 17.9* | 10.2 | 1.3 | -5.0
O=C(Nc1cccc(S(=O)(=O)Nc2ccc(Cl)cc2)c1)c1ccc(Cl)nc1 | 35.3* | 5.2 | -14.8 | -20.3 | 15.8 | 29.5*
NCCCCCc1nnc(SCc2cccc(Cl)c2)o1 | 80.3* | -6.8 | -29.6 | -17.8 | 2.9 | 85.1*
NC(=O)c1nsc(C(=O)N(c2ccccc2)C(C(=O)NCc2ccc(F)cc2)c2ccc(O)cc2)c1N (stereo unspecified) | 13.9 | 3.5 | -17.6 | -9.0 | 30.7 | 30.6*
COc1cccc(CNC(=O)CSc2nnc3c(n2)[nH]c2ccccc23)c1 | 18.2 | 0.4 | 0.0 | 3.4 | 1.5 | 6.6
Nc1nc(SCC(=O)Nc2ccc(OC(F)(F)F)cc2)[nH]c(=O)c1NC(=O)c1ccc(Br)o1 | 33.9* | -4.6 | 10.1 | -11.4 | 0.5 | -16.5
O=C1c2cccc3c([N+](=O)[O-])ccc(c23)C(=O)N1c1ccc(Cl)cn1 | 25.4 | -6.6 | -13.4 | -20.5 | 4.2 | 31.7*
Cn1c(=O)c2c(nc(N3CCCCC3)n2CCSc2nc3ccccc3s2)n(C)c1=O | -4.8 | 0.4 | 37.5* | 0.0 | 0.7 | 6.3
